Residue numbers refer to the chain shown, from its start.
Experiments:
Conditions in all cases: stereoisomer not certain
OR2J1 [1] = system: OR2J1
Outline: (§1)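 Transient luciferase assays in mammalian cell lines were common, though methods varied by source. The values come from published papers and their supplementary material, with extra details from the original authors when needed. Responsive refers to a measured signal the original authors judged statistically different from baseline, and non-responsive (inactive) to the remainder.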
Target sequence in this assay (as listed by the source): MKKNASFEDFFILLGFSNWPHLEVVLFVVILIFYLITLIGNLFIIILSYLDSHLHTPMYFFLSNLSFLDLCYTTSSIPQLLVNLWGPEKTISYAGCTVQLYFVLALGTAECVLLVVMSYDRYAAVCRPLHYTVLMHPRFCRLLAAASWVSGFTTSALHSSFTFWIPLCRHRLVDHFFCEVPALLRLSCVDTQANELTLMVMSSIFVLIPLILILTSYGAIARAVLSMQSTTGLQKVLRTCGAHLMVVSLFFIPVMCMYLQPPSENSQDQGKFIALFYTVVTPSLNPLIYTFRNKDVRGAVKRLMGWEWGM

OR2J1 [2] = system: OR2J1; remark: listed apart in the source
Outline: as §1

OR2J2 (Homo sapiens) = target: T1, OR2J2 (Homo sapiens) (UniProt O76002)
T1 sequence (whole entry): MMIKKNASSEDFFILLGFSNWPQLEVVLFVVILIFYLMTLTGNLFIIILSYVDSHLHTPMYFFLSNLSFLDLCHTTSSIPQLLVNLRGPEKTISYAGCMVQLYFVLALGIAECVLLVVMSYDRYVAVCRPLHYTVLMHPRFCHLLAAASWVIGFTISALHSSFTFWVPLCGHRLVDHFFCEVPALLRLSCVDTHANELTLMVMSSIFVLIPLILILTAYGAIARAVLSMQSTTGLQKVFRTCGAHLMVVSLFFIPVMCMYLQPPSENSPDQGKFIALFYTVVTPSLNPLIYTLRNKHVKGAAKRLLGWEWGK
Outline: as §1

OR2J1 (Homo sapiens) = target: T2, OR2J1 (Homo sapiens) (UniProt Q9GZK6)
T2 sequence (whole entry): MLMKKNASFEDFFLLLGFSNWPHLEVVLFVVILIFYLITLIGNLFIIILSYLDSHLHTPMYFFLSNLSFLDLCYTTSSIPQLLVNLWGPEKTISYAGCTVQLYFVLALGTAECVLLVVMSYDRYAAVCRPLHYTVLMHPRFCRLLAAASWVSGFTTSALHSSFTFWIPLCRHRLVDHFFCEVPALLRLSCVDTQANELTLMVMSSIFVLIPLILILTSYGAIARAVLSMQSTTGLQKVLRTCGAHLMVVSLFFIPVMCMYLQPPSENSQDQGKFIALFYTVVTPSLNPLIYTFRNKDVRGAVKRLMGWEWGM
Outline: as §1

OR2J3 (Homo sapiens) = target: T3, OR2J3 (Homo sapiens) (UniProt O76001)
T3 sequence (whole entry): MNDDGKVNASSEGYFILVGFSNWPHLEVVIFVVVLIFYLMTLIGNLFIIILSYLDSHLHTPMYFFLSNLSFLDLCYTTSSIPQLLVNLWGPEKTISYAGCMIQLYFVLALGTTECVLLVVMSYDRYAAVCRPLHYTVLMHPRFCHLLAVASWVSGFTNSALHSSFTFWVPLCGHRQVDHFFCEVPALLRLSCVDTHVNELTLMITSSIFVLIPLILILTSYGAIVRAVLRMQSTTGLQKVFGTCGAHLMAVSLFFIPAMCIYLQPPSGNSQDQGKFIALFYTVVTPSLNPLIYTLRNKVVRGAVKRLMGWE
Outline: as §1

OR2K2 (Homo sapiens) = target: T4, OR2K2 (Homo sapiens) (UniProt Q8NGT1)
T4 sequence (whole entry): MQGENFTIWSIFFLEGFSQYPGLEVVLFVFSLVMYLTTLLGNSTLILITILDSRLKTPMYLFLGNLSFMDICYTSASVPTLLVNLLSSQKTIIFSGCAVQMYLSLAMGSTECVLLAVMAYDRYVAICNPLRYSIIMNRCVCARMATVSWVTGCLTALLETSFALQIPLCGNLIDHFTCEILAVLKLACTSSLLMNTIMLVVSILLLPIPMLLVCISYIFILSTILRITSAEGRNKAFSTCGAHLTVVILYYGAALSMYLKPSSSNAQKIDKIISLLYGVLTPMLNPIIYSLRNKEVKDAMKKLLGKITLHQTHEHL
Outline: as §1

OR2L13 (Homo sapiens) = target: T5, OR2L13 (Homo sapiens) (UniProt Q8N349)
T5 sequence (whole entry): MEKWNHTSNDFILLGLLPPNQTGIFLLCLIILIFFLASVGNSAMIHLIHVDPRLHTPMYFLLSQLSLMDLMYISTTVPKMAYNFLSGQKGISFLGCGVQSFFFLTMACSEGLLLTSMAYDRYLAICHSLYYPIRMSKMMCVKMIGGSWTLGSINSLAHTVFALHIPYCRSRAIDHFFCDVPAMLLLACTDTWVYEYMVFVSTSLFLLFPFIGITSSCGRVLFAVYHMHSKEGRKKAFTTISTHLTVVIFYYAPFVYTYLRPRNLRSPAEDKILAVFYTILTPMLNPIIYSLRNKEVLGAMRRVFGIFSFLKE
Outline: as §1

OR2L2 (Homo sapiens) = target: T6, OR2L2 (Homo sapiens) (UniProt Q8NH16)
T6 sequence (whole entry): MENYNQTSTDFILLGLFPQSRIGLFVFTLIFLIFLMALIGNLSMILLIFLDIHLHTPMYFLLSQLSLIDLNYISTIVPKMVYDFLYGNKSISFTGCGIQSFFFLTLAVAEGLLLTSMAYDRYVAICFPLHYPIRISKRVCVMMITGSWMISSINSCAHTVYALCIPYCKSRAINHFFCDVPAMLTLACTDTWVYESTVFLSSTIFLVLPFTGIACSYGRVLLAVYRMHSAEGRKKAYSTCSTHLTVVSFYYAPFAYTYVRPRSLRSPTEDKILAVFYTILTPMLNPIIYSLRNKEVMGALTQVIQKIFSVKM
Outline: as §1

OR2L3 (Homo sapiens) = target: T7, OR2L3 (Homo sapiens) (UniProt Q8NG85)
T7 sequence (whole entry): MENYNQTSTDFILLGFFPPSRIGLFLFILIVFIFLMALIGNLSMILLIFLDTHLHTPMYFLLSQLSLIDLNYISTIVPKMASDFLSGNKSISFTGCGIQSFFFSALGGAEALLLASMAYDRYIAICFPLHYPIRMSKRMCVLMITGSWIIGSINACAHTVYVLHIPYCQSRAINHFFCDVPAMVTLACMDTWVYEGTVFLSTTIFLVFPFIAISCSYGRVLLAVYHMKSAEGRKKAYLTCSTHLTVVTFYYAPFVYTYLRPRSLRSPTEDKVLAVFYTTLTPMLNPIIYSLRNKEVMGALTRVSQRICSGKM
Outline: as §1

OR2L5 (Homo sapiens) = target: T8, OR2L5 (Homo sapiens) (UniProt Q8NG80)
T8 sequence (whole entry): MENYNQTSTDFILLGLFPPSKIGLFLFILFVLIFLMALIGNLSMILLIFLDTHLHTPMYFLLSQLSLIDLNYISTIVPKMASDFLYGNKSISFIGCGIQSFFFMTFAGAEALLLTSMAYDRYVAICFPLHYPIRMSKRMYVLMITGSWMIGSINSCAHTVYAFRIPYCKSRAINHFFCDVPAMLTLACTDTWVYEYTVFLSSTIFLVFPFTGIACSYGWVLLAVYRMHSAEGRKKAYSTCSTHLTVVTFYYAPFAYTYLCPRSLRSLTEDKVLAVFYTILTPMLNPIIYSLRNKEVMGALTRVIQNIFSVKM
Outline: as §1

OR2L8 (Homo sapiens) = target: T9, OR2L8 (Homo sapiens) (UniProt Q8NGY9)
T9 sequence (whole entry): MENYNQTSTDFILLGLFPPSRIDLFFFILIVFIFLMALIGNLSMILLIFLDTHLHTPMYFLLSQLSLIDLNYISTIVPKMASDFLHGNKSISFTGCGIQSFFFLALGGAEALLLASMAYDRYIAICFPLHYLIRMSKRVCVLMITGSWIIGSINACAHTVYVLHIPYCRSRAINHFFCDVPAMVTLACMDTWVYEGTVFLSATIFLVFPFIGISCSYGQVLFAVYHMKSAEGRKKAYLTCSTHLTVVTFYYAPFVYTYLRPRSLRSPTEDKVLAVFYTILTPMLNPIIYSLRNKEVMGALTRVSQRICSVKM
Outline: as §1

OR2M2 (Homo sapiens) = target: T10, OR2M2 (Homo sapiens) (UniProt Q96R28)
T10 sequence (whole entry): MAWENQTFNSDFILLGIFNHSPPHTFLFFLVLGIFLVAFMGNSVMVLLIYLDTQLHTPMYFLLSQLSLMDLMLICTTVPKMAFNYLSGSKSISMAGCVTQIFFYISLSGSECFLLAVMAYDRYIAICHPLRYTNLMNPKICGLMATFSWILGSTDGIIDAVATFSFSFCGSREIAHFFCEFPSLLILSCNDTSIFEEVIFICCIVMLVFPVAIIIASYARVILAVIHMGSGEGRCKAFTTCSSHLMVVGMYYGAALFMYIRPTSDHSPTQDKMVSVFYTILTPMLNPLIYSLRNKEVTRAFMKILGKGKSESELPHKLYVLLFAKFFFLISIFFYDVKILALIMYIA
Outline: as §1

OR2M3 (Homo sapiens) = target: T11, OR2M3 (Homo sapiens) (UniProt Q8NG83)
T11 sequence (whole entry): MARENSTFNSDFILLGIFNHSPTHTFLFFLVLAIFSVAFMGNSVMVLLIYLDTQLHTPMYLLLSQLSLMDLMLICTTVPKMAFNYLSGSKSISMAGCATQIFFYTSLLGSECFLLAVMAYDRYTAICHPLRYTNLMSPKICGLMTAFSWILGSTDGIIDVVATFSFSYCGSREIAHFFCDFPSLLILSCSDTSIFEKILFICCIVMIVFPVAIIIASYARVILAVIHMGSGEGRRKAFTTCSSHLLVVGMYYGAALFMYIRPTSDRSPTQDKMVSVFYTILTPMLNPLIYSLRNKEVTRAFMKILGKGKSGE
Outline: as §1

OR2H2 = system: T12, OR2H2
T12 sequence (whole entry): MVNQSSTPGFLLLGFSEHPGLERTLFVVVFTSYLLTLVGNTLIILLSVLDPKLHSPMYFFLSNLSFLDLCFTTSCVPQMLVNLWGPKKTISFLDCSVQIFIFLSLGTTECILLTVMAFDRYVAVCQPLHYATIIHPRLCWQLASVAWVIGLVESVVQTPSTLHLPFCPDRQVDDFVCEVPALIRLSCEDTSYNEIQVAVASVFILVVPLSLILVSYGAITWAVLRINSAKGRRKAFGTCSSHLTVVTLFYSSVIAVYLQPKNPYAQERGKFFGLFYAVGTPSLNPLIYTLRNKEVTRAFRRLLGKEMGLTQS
Outline: as §1

OR2J1 L14I V182A = system: T13, OR2J1 L14I V182A
T13 sequence (whole entry): T2 sequence (whole entry) with L14I, V182A
Outline: as §1

OR2J2 = system: T14, OR2J2
T14 sequence (whole entry): T1 sequence (whole entry) with H74Y, A111T, A146V, A218T
Outline: as §1

OR2J3 = system: T15, OR2J3
T15 sequence (whole entry): T3 sequence (whole entry) with V228I, I261M
Outline: as §1
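Note: active if original authors judged signal statistically different from baseline.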

| Structure (SMILES) | odorant receptor agonist call (OR2J1 [1]) | odorant receptor agonist call (OR2J1 [2]) | odorant receptor agonist call (OR2J2 (Homo sapiens)) | odorant receptor agonist call (OR2J1 (Homo sapiens)) | odorant receptor agonist call (OR2J3 (Homo sapiens)) | odorant receptor agonist call (OR2K2 (Homo sapiens)) | odorant receptor agonist call (OR2L13 (Homo sapiens)) | odorant receptor agonist call (OR2L2 (Homo sapiens)) | odorant receptor agonist call (OR2L3 (Homo sapiens)) | odorant receptor agonist call (OR2L5 (Homo sapiens)) | odorant receptor agonist call (OR2L8 (Homo sapiens)) | odorant receptor agonist call (OR2M2 (Homo sapiens)) | odorant receptor agonist call (OR2M3 (Homo sapiens)) | odorant receptor agonist call (OR2H2) | odorant receptor agonist call (OR2J1 L14I V182A) | odorant receptor agonist call (OR2J2) | odorant receptor agonist call (OR2J3) |
| --- | --- | --- | --- | --- | --- | --- | --- | --- | --- | --- | --- | --- | --- | --- | --- | --- | --- |
| CCCC(C)=CC(=O)O | inactive | inactive |  |  |  |  |  |  |  |  |  |  |  |  |  |  |  |
| CC(=O)OCc1ccccc1 |  |  | inactive |  |  |  |  |  |  |  |  |  |  |  |  |  |  |
| CCCCC(S)C(C)CO (stereo not drawn) |  |  | inactive | inactive | inactive | inactive | inactive | inactive | inactive | inactive | inactive | inactive | inactive |  |  |  |  |
| CC1=C(O)C(=O)C(C)O1 (stereo not drawn) |  |  |  | inactive | inactive | inactive | inactive | inactive | inactive | inactive | inactive | inactive | inactive | inactive | inactive | inactive | inactive |
| CCCCCC(=O)C(C)C(C)=O (stereo not drawn) |  |  | inactive | inactive | inactive | inactive | inactive | inactive | inactive | inactive | inactive | inactive | inactive |  |  |  |  |
| CCCCCC(S)C(C)CO (stereo not drawn) |  |  | inactive | inactive | inactive | inactive | inactive | inactive | inactive | inactive | inactive | inactive | inactive |  |  |  |  |
| CC1=NC(C)C(C)S1 (stereo not drawn) |  |  |  | inactive | inactive | inactive | inactive | inactive | inactive | inactive | inactive | inactive | inactive | inactive | inactive | inactive | inactive |
| CCCCCCCCCCO |  |  | active |  |  |  |  |  |  |  |  |  |  |  |  |  |  |
| CCCC(S)CCOC(C)=O (stereo not drawn) |  |  |  | inactive | inactive | inactive | inactive | inactive | inactive | inactive | inactive | inactive | inactive | inactive | inactive | inactive | inactive |
| CCC1OC(C)=C(O)C1=O (stereo not drawn) |  |  |  | inactive | inactive | inactive | inactive | inactive | inactive | inactive | inactive | inactive | inactive | inactive | inactive | inactive | inactive |
| O=C(c1ccccc1)c1ccccc1 |  |  | inactive |  |  |  |  |  |  |  |  |  |  |  |  |  |  |
| CCC1OC(=O)C(O)=C1C (stereo not drawn) |  |  |  | inactive | inactive | inactive | inactive | inactive | inactive | inactive | inactive | inactive | inactive | inactive | inactive | inactive | inactive |

Source: the M2OR odorant receptor database
